Reference: ChEMBL document CHEMBL5257020, “Discovery of a 9-mer Cationic Peptide (LTX-315) as a Potential First in Class Oncolytic Peptide” (J Med Chem, 2016)
pIC50: −log10 of the molar value. Where a SMILES comes first, the peptide text is derived from it. [ ]: non-standard residue; d: D form. ξ: configuration not given here. ξBip = NC(Cc1ccc(-c2ccccc2)cc1)C(=O)O; ξDip = NC(C(=O)O)C(c1ccccc1)c1ccccc1

Key:
[1] = tested on: Ramos; test: Cytotoxicity against human Ramos cells assessed as inhibition of cell proliferation incubated for 4 hrs by MTS assay; type: functional, cell-based
Summary of the method: (§1)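 Cells grown in RPMI-1640 with 2 mM L-glutamine and 10% FBS, plated, then held 24 h at 37 °C. Adherent lines washed once in FBS-free medium. Cells exposed 4 h at 37 °C, 5% CO2 in FBS-free medium to 10 concentrations (1/4 steps, 400 μM top). 1% Triton X-100 served as positive control. MTS/PMS added for 2 h, then OD 490 nm read. IC50 from semilog curves; three independent experiments, quadruplicate wells.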

[2] = Cytotoxicity against human MRC5 cells assessed as inhibition of cell proliferation incubated for 4 hrs by MTT assay; type: toxicity, cell-based
Summary of the method: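 MRC-5 human embryonic lung fibroblasts cultured in MEM with 2 mM L-glutamine and 10% FBS, without antibiotics, at 37 °C in humidified 5% CO2. Cultures were tested for mycoplasma. IC50 from three or more independent measurements, given as mean ± SD.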

[3] = Cytotoxicity against human IGROV(CDDP) cells assessed as inhibition of cell proliferation incubated for 4 hrs by MTS assay; type: functional, cell-based; summary of the method: as §1
[4] = tested on: HL60/ADR; test: Cytotoxicity against human HL60/ADR cells assessed as inhibition of cell proliferation incubated for 4 hrs by MTS assay; type: functional, cell-based; summary of the method: as §1
[5] = tested on: PC-3; test: Cytotoxicity against human PC-3 cells assessed as inhibition of cell proliferation incubated for 4 hrs by MTS assay; type: functional, cell-based; settings: PC-3, 4 h; summary of the method: as §1
[6] = tested on: NAMALVA; test: Cytotoxicity against human NAMALVA cells assessed as inhibition of cell proliferation incubated for 4 hrs by MTS assay; type: functional, cell-based; summary of the method: as §1
[7] = tested on: Daudi; test: Cytotoxicity against human Daudi cells assessed as inhibition of cell proliferation incubated for 4 hrs by MTS assay; type: functional, cell-based; summary of the method: as §1
[8] = tested on: PANC-1; test: Cytotoxicity against human PANC-1 cells assessed as inhibition of cell proliferation incubated for 4 hrs by MTS assay; type: functional, cell-based; settings: PANC-1, 4 h; summary of the method: as §1
[9] = tested on: T47D; test: Cytotoxicity against human T47D cells assessed as inhibition of cell proliferation incubated for 4 hrs by MTS assay; type: functional, cell-based; summary of the method: as §1
[10] = tested on: OVCAR-3; test: Cytotoxicity against human OVCAR-3 cells assessed as inhibition of cell proliferation incubated for 4 hrs by MTS assay; type: functional, cell-based; settings: OVCAR-3, 4 h; summary of the method: as §1
[11] = tested on: CCRF-CEM; test: Cytotoxicity against human CCRF-CEM cells assessed as inhibition of cell proliferation incubated for 4 hrs by MTS assay; type: functional, cell-based; summary of the method: as §1
[12] = tested on: IGROV-1; test: Cytotoxicity against human IGROV-1 cells assessed as inhibition of cell proliferation incubated for 4 hrs by MTS assay; type: functional, cell-based; settings: IGROV-1, 4 h; summary of the method: as §1
[13] = tested on: K562; test: Cytotoxicity against human K562 cells assessed as inhibition of cell proliferation incubated for 4 hrs by MTS assay; type: functional, cell-based; settings: K562, 4 h; summary of the method: as §1
[14] = tested on: HCT-116; test: Cytotoxicity against human HCT-116 cells assessed as inhibition of cell proliferation incubated for 4 hrs by MTS assay; type: functional, cell-based; settings: HCT-116, 4 h; summary of the method: as §1
[15] = tested on: DU-145; test: Cytotoxicity against human DU-145 cells assessed as inhibition of cell proliferation incubated for 4 hrs by MTS assay; type: functional, cell-based; settings: DU-145, 4 h; summary of the method: as §1
[16] = tested on: HCT-15; test: Cytotoxicity against human HCT-15 cells assessed as inhibition of cell proliferation incubated for 4 hrs by MTS assay; type: functional, cell-based; settings: HCT-15, 4 h; summary of the method: as §1
[17] = tested on: U-937; test: Cytotoxicity against human U-937 cells assessed as inhibition of cell proliferation incubated for 4 hrs by MTS assay; type: functional, cell-based; settings: U-937, 4 h; summary of the method: as §1
[18] = tested on: HL-60; test: Cytotoxicity against human HL-60 cells assessed as inhibition of cell proliferation incubated for 4 hrs by MTS assay; type: functional, cell-based; settings: HL-60, 4 h; summary of the method: as §1
[19] = tested on: Toledo; test: Cytotoxicity against human Toledo cells assessed as inhibition of cell proliferation incubated for 4 hrs by MTS assay; type: functional, cell-based; summary of the method: as §1
[20] = Cytotoxicity against mouse AT84 cells assessed as inhibition of cell proliferation incubated for 4 hrs by MTT assay; type: functional, cell-based; settings: AT84, 4 h
[21] = tested on: MCF7; test: Cytotoxicity against human MCF7 cells assessed as inhibition of cell proliferation incubated for 4 hrs by MTS assay; type: functional, cell-based; settings: MCF7, 4 h; summary of the method: as §1
[22] = tested on: KARPAS-299; test: Cytotoxicity against human KARPAS-299 cells assessed as inhibition of cell proliferation incubated for 4 hrs by MTS assay; type: functional, cell-based; settings: KARPAS-299, 4 h; summary of the method: as §1
[23] = tested on: BXPC-3; test: Cytotoxicity against human BXPC-3 cells assessed as inhibition of cell proliferation incubated for 4 hrs by MTS assay; type: functional, cell-based; settings: BXPC-3, 4 h; summary of the method: as §1
[24] = tested on: HT-29; test: Cytotoxicity against human HT-29 cells assessed as inhibition of cell proliferation incubated for 4 hrs by MTS assay; type: functional, cell-based; settings: HT-29, 4 h; summary of the method: as §1
[25] = tested on: MCF7; test: Cytotoxicity against human MCF7 cells transfected with MDR1 assessed as inhibition of cell proliferation incubated for 4 hrs by MTS assay; type: functional, cell-based; settings: MCF7, 4 h; summary of the method: as §1
[26] = Cytotoxicity against human U-87 MG cells assessed as inhibition of cell proliferation incubated for 4 hrs by MTS assay; type: functional, cell-based, U-87MG ATCC; summary of the method: as §1
[27] = tested on: A549; test: Cytotoxicity against human A549 cells assessed as inhibition of cell proliferation incubated for 4 hrs by MTS assay; type: functional, cell-based; settings: A549, 4 h; summary of the method: as §1
[28] = tested on: SK-N-AS; test: Cytotoxicity against human SK-N-AS cells assessed as inhibition of cell proliferation incubated for 4 hrs by MTS assay; type: functional, cell-based; summary of the method: as §1
[29] = tested on: 786-0; test: Cytotoxicity against human 786-0 cells assessed as inhibition of cell proliferation incubated for 4 hrs by MTS assay; type: functional, cell-based; settings: 786-0, 4 h; summary of the method: as §1
[30] = Cytotoxicity against human HUVEC-C cells assessed as inhibition of cell proliferation incubated for 4 hrs by MTS assay; type: toxicity, cell-based; summary of the method: as §1
[31] = tested on: CEM-VLB; test: Cytotoxicity against human CCRF-CEM/VLB cells assessed as inhibition of cell proliferation incubated for 4 hrs by MTS assay; type: functional, cell-based; summary of the method: as §1
[32] = tested on: SK-OV-3; test: Cytotoxicity against human SK-OV-3 cells assessed as inhibition of cell proliferation incubated for 4 hrs by MTS assay; type: functional, cell-based; settings: SK-OV-3, 4 h; summary of the method: as §1
[33] = tested on: SU-DHL-1; test: Cytotoxicity against human SU-DHL-1 cells assessed as inhibition of cell proliferation incubated for 4 hrs by MTS assay; type: functional, cell-based; settings: SU-DHL-1, 4 h; summary of the method: as §1
[34] = tested on: A20; test: Cytotoxicity against mouse A20 lymphoma cells assessed as inhibition of cell proliferation incubated for 4 hrs by MTT assay; type: functional, cell-based; settings: A20, 4 h
Summary of the method: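 Murine A20 cells cultured in RPMI-1640 with 2 mM L-glutamine, 1.5 g/L sodium bicarbonate, 4.5 g/L glucose, 10 mM HEPES, 1.0 mM sodium pyruvate, 0.05 mM 2-mercaptoethanol and 10% FBS, without antibiotics, at 37 °C, 5% CO2. IC50 from three or more independent measurements, given as mean ± SD.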

[35] = tested on: Calu-6; test: Cytotoxicity against human Calu-6 cells assessed as inhibition of cell proliferation incubated for 4 hrs by MTS assay; type: functional, cell-based; settings: Calu-6, 4 h; summary of the method: as §1
[36] = tested on: Malme-3M; test: Cytotoxicity against human Malme-3M cells assessed as inhibition of cell proliferation incubated for 4 hrs by MTS assay; type: functional, cell-based; summary of the method: as §1
[37] = tested on: COLO 205; test: Cytotoxicity against human COLO 205 cells assessed as inhibition of cell proliferation incubated for 4 hrs by MTS assay; type: functional, cell-based; settings: COLO 205, 4 h; summary of the method: as §1
[38] = Cytotoxicity against human MINO cells assessed as inhibition of cell proliferation incubated for 4 hrs by MTS assay; type: functional, cell-based; summary of the method: as §1
[39] = tested on: NCI-H460; test: Cytotoxicity against human NCI-H460 cells assessed as inhibition of cell proliferation incubated for 4 hrs by MTS assay; type: functional, cell-based; settings: NCI-H460, 4 h; summary of the method: as §1

SMILES | pIC50 [1] | IC50 at 4 h [2] [µM] | pIC50 [3] | pIC50 [4] | pIC50 [5] | pIC50 [6] | pIC50 [7] | pIC50 [8] | pIC50 [9] | pIC50 [10] | pIC50 [11] | pIC50 [12] | pIC50 [13] | pIC50 [14] | pIC50 [15] | pIC50 [16] | pIC50 [17] | pIC50 [18] | pIC50 [19] | pIC50 [20] | further results
NCCCC[C@H](NC(=O)[C@H](Cc1c[nH]c2ccccc12)NC(=O)[C@H](Cc1c[nH]c2ccccc12)NC(=O)[C@H](CCCCN)NC(=O)[C@H](CCCCN)NC(=O)[C@H](Cc1c[nH]c2ccccc12)NC(=O)C(Cc1ccc(-c2ccccc2)cc1)NC(=O)[C@H](CCCCN)NC(=O)[C@@H](N)CCCCN)C(N)=O (stereo partly drawn) (H-KK[ξBip]WKKWWK-NH2) | 5.49 | 151 | 5.18 | 5.15 | 5.03 | 5.07 | 5.18 | 4.97 | 5.38 | 4.84 | 5.12 | 4.87 | 5.14 | 5.12 | 5.06 | 4.86 | 5.42 | 5.21 | 5.28 | 4.75 | pIC50 [21]: 5.17; pIC50 [22]: 5.00; pIC50 [23]: 5.05; pIC50 [24]: 4.98; pIC50 [25]: 5.08; pIC50 [26]: 4.73; pIC50 [27]: 4.99; pIC50 [28]: 5.21; pIC50 [29]: 4.77; IC50 at 4 h [30]: 37.9 µM; pIC50 [31]: 5.24; pIC50 [32]: 4.75; pIC50 [33]: 5.34; pIC50 [34]: 4.89; pIC50 [35]: 5.21; pIC50 [36]: 5.05; pIC50 [37]: 5.31; pIC50 [38]: 5.08; pIC50 [39]: 4.95
N=C(N)NCCC[C@H](NC(=O)[C@H](Cc1c[nH]c2ccccc12)NC(=O)[C@H](Cc1c[nH]c2ccccc12)NC(=O)[C@H](CCCNC(=N)N)NC(=O)[C@H](CCCNC(=N)N)NC(=O)C(NC(=O)[C@H](Cc1c[nH]c2ccccc12)NC(=O)[C@H](CCCNC(=N)N)NC(=O)[C@@H](N)CCCNC(=N)N)C(c1ccccc1)c1ccccc1)C(N)=O (stereo partly drawn) (H-RRW[ξDip]RRWWR-NH2) | 5.55 | 76 | 5.26 | 5.22 | 5.01 | 5.28 | 5.33 | 4.90 | 5.46 | 5.08 | 5.25 | 4.95 | 5.15 | 5.32 | 5.17 | 5.12 | 5.59 | 5.17 | 5.52 | 4.95 | pIC50 [21]: 5.26; pIC50 [22]: 5.09; pIC50 [23]: 5.21; pIC50 [24]: 4.94; pIC50 [25]: 5.18; pIC50 [26]: 4.88; pIC50 [27]: 5.14; pIC50 [28]: 5.16; pIC50 [29]: 5.12; IC50 at 4 h [30]: 19.4 µM; pIC50 [31]: 5.44; pIC50 [32]: 5.13; pIC50 [33]: 5.30; pIC50 [34]: 5.17; pIC50 [35]: 5.24; pIC50 [36]: 4.98; pIC50 [37]: 5.17; pIC50 [38]: 5.28; pIC50 [39]: 5.03
